Key:
Type in all cases: functional
[1] = system: Escherichia coli; assay: Antibacterial activity against Escherichia coli ATCC25922 assessed as inhibition of visible bacterial growth measured after 20 hrs under aerobic condition by two fold serial dilution assay
Summary of the method: (§1)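 Broth microdilution following EUCAST. Compound was tested at final well concentrations of 0.25–128 µg/mL against 5.10^5 CFU/mL inoculum, incubated 20 h at 37 °C aerobically. MIC was taken as the lowest concentration with no visible growth. There were three independent experiments per strain.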

[2] = system: Klebsiella pneumoniae; assay: Antibacterial activity against Klebsiella pneumoniae ATCC700603 assessed as inhibition of visible bacterial growth measured after 20 hrs under aerobic condition by two fold serial dilution assay; summary of the method: as §1
[3] = system: Pseudomonas aeruginosa; assay: Antibacterial activity against Pseudomonas aeruginosa ATCC27853 assessed as inhibition of visible bacterial growth measured after 20 hrs under aerobic condition by two fold serial dilution assay; summary of the method: as §1
[4] = system: Escherichia coli; assay: Antibacterial activity against colistin resistant Escherichia coli NTCC 13846 harboring mcr-1 gene assessed as inhibition of visible bacterial growth measured after 20 hrs under aerobic condition by two fold serial dilution assay
[5] = system: Escherichia coli; assay: Antibacterial activity against colistin resistant Escherichia coli A50 harboring mcr-1 gene assessed as inhibition of visible bacterial growth measured after 20 hrs under aerobic condition by two fold serial dilution assay
[6] = system: Klebsiella pneumoniae; assay: Antibacterial activity against chromosomally-mediated resistant Klebsiella pneumoniae BA03057 assessed as inhibition of visible bacterial growth measured after 20 hrs under aerobic condition by two fold serial dilution assay
[7] = system: Pseudomonas aeruginosa; assay: Antibacterial activity against chromosomally-mediated colistin resistant Pseudomonas aeruginosa 15080 assessed as inhibition of visible bacterial growth measured after 20 hrs under aerobic condition by two fold serial dilution assay
[8] = system: Pseudomonas aeruginosa; assay: Antibacterial activity against chromosomally-mediated colistin resistant Pseudomonas aeruginosa 10039 assessed as inhibition of visible bacterial growth measured after 20 hrs under aerobic condition by two fold serial dilution assay
[9] = system: Pseudomonas aeruginosa; assay: Antibacterial activity against chromosomally-mediated colistin resistant Pseudomonas aeruginosa 1002 assessed as inhibition of visible bacterial growth measured after 20 hrs under aerobic condition by two fold serial dilution assay
[10] = system: Escherichia coli; assay: Colistin adjuvant activity against colistin-resistant Escherichia coli A50 assessed as antibacterial effect by measuring colistin MIC incubated for 24 hrs under aerobic condition by two fold serial dilution method
[11] = system: Klebsiella pneumoniae; assay: Colistin adjuvant activity against colistin-resistant Klebsiella pneumoniae BA03057 assessed as antibacterial effect by measuring colistin MIC incubated for 24 hrs under aerobic condition by two fold serial dilution method
[12] = system: Escherichia coli; assay: Colistin adjuvant activity against colistin-resistant Escherichia coli A50 assessed as colistin MIC by measuring potentiation fold incubated for 24 hrs under aerobic condition by two fold serial dilution method relative to colistin alone
[13] = system: Klebsiella pneumoniae; assay: Colistin adjuvant activity against colistin-resistant Klebsiella pneumoniae BA03057 assessed as colistin MIC by measuring potentiation fold incubated for 24 hrs under aerobic condition by two fold serial dilution method relative to colistin alone
[14] = system: Klebsiella pneumoniae; assay: Synergistic antibacterial activity against Klebsiella pneumoniae BA03057 assessed as fractional inhibitory concentration index incubated for 24 hrs under aerobic condition in presence of colistin by checkerboard assay
Summary of the method: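 Checkerboard against KP BA03057 at 5.10^5 CFU/mL. Colistin was two-fold diluted 0–64 µg/mL across compound two-fold diluted 0–100 µM. Plates were incubated 24 h at 37 °C aerobically and absorbance read at 600 nm. FICI = MIC(compound, combined)/MIC(compound alone) + MIC(colistin, combined)/MIC(colistin alone), with synergy at FICI < 0.5. Plates were run in duplicate.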

Row | Compound | MIC [1] | MIC [2] | MIC [3] | MIC [4] | MIC [5] | MIC [6] | MIC [7] | MIC [8] | MIC [9] | MIC [10] | MIC [11] | fold change (FC) [12] | fold change (FC) [13] | fractional inhibitory concentration index (FICI) [14]
1 | COc1ccc(NC(=O)NCCc2c[nH]c3ccccc23)cc1 | > 128 µg/mL | > 128 µg/mL | > 128 µg/mL | > 128 µg/mL | > 128 µg/mL | > 128 µg/mL | > 128 µg/mL | > 128 µg/mL | > 128 µg/mL | 4 µg/mL | 16 µg/mL | 0.5 | 0.25 | 
2 | O=C(NCCc1c[nH]c2ccccc12)Nc1ccc(C(F)(F)F)cc1 | > 128 µg/mL | > 128 µg/mL | > 128 µg/mL | > 128 µg/mL | > 128 µg/mL | > 128 µg/mL | > 128 µg/mL | > 128 µg/mL | > 128 µg/mL | 8 µg/mL | 2 µg/mL | 1 | 0.031 | 0.167
3 | O=C(NCCc1c[nH]c2ccccc12)NCc1ccccc1 | > 128 µg/mL | > 128 µg/mL | > 128 µg/mL | > 128 µg/mL | > 128 µg/mL | > 128 µg/mL | > 128 µg/mL | > 128 µg/mL | > 128 µg/mL | 4 µg/mL | 8 µg/mL | 0.5 | 0.125 | 
4 | O=C(NCCc1c[nH]c2ccccc12)Nc1cccc(Br)c1 | > 128 µg/mL | > 128 µg/mL | > 128 µg/mL | > 128 µg/mL | > 128 µg/mL | > 128 µg/mL | > 128 µg/mL | > 128 µg/mL | > 128 µg/mL | 8 µg/mL | 8 µg/mL | 1 | 0.125 | 
5 | O=C(NCCc1c[nH]c2ccccc12)Nc1ccccc1F | > 128 µg/mL | > 128 µg/mL | > 128 µg/mL | > 128 µg/mL | > 128 µg/mL | > 128 µg/mL | > 128 µg/mL | > 128 µg/mL | > 128 µg/mL | 8 µg/mL | 8 µg/mL | 1 | 0.125 | 
6 | Cc1ccc(NC(=O)NCCc2c[nH]c3ccccc23)cc1 | > 128 µg/mL | > 128 µg/mL | > 128 µg/mL | > 128 µg/mL | > 128 µg/mL | > 128 µg/mL | > 128 µg/mL | > 128 µg/mL | > 128 µg/mL | 4 µg/mL | 8 µg/mL | 0.5 | 0.125 | 
7 | O=C(NCCc1c[nH]c2ccccc12)Nc1cc(Cl)cc(Cl)c1 | > 128 µg/mL | > 128 µg/mL | > 128 µg/mL | > 128 µg/mL | > 128 µg/mL | > 128 µg/mL | > 128 µg/mL | > 128 µg/mL | > 128 µg/mL | 2 µg/mL | 2 µg/mL | 0.25 | 0.031 | 
8 | O=C(NCCc1c[nH]c2ccccc12)Nc1ccccc1Cl | > 128 µg/mL | > 128 µg/mL | > 128 µg/mL | > 128 µg/mL | > 128 µg/mL | > 128 µg/mL | > 128 µg/mL | > 128 µg/mL | > 128 µg/mL | 8 µg/mL | 8 µg/mL | 1 | 0.125 | 
9 | O=C(NCCc1c[nH]c2ccccc12)Nc1ccc(F)cc1 | > 128 µg/mL | > 128 µg/mL | > 128 µg/mL | > 128 µg/mL | > 128 µg/mL | > 128 µg/mL | > 128 µg/mL | > 128 µg/mL | > 128 µg/mL | 4 µg/mL | 8 µg/mL | 0.5 | 0.125 | 
10 | O=C(NCCc1c[nH]c2ccccc12)Nc1ccc(Br)cc1 | > 128 µg/mL | > 128 µg/mL | > 128 µg/mL | > 128 µg/mL | > 128 µg/mL | > 128 µg/mL | > 128 µg/mL | > 128 µg/mL | > 128 µg/mL | 2 µg/mL | 8 µg/mL | 0.25 | 0.125 | 
11 | O=C(NCCc1c[nH]c2ccccc12)Nc1ccccc1 | > 128 µg/mL | > 128 µg/mL | > 128 µg/mL | > 128 µg/mL | > 128 µg/mL | > 128 µg/mL | > 128 µg/mL | > 128 µg/mL | > 128 µg/mL | 8 µg/mL | 8 µg/mL | 1 | 0.125 | 
12 | COLISTIN | 0.25 µg/mL | 0.5 µg/mL | 2 µg/mL | 2 µg/mL | 8 µg/mL | 64 µg/mL | 2 µg/mL | 4 µg/mL | 2 µg/mL |  |  |  |  | 
13 | CC(C)c1ccc(NC(=O)NCCc2c[nH]c3ccccc23)cc1 | > 128 µg/mL | > 128 µg/mL | > 128 µg/mL | > 128 µg/mL | > 128 µg/mL | > 128 µg/mL | > 128 µg/mL | > 128 µg/mL | > 128 µg/mL | 4 µg/mL | 16 µg/mL | 0.5 | 0.25 | 
14 | CCCCCCNC(=O)NCCc1c[nH]c2ccccc12 | > 128 µg/mL | > 128 µg/mL | > 128 µg/mL | > 128 µg/mL | > 128 µg/mL | > 128 µg/mL | > 128 µg/mL | > 128 µg/mL | > 128 µg/mL | 4 µg/mL | 2 µg/mL | 0.5 | 0.031 | 0.143
15 | O=C(NCCc1c[nH]c2ccccc12)Nc1cccc(Cl)c1 | > 128 µg/mL | > 128 µg/mL | > 128 µg/mL | > 128 µg/mL | > 128 µg/mL | > 128 µg/mL | > 128 µg/mL | > 128 µg/mL | > 128 µg/mL | 8 µg/mL | 2 µg/mL | 1 | 0.031 | 0.062
16 | CCCNC(=O)NCCc1c[nH]c2ccccc12 | > 128 µg/mL | > 128 µg/mL | > 128 µg/mL | > 128 µg/mL | > 128 µg/mL | > 128 µg/mL | > 128 µg/mL | > 128 µg/mL | > 128 µg/mL | 4 µg/mL | 8 µg/mL | 0.5 | 0.125 | 
17 | CC(C)(C)NC(=O)NCCc1c[nH]c2ccccc12 | > 128 µg/mL | > 128 µg/mL | > 128 µg/mL | > 128 µg/mL | > 128 µg/mL | > 128 µg/mL | > 128 µg/mL | > 128 µg/mL | > 128 µg/mL | 8 µg/mL | 8 µg/mL | 1 | 0.125 | 
18 | O=C(NCCc1c[nH]c2ccccc12)Nc1ccccc1Br | > 128 µg/mL | > 128 µg/mL | > 128 µg/mL | > 128 µg/mL | > 128 µg/mL | > 128 µg/mL | > 128 µg/mL | > 128 µg/mL | > 128 µg/mL | 4 µg/mL | 2 µg/mL | 0.5 | 0.031 | 0.31
19 | O=C(NCCc1c[nH]c2ccccc12)Nc1ccc(Cl)cc1 | > 128 µg/mL | > 128 µg/mL | > 128 µg/mL | > 128 µg/mL | > 128 µg/mL | > 128 µg/mL | > 128 µg/mL | > 128 µg/mL | > 128 µg/mL | 4 µg/mL | 4 µg/mL | 0.5 | 0.062 | 0.276

Reference: ChEMBL document CHEMBL5523690, “Synergistic effect of tryptamine-urea derivatives to overcome the chromosomally-mediated colistin resistance in Klebsiella pneumoniae” (Bioorg Med Chem, 2024)
